According to the array DNA melting data of Ke et al. (doi:10.1101/2024.01.08.574731):

Key:
[1] = folding enthalpy; higher = less favourable; fluorescence melt of hairpins on a sequencing array, two-state fit; conditions: sodium 0.088 M
Method in brief: (§1)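 Folding enthalpy and melting temperature come from bootstrapped two-state fits to Cy3 fluorescence of library hairpins carrying annealed Cy3 and quencher oligos on a sequenced MiSeq flow cell. Imaging was done in 50 mM Na-HEPES pH 8.0, 25 mM NaCl, stepping by 2.5 °C up to 60 °C, and signals were normalised to pre-quench Cy3 and to control constructs. Results of four replicates were combined by inverse variance, and fitted temperatures were raised by 9.35 °C to match UV melts.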

[2] = melting temperature; fluorescence melt of hairpins on a sequencing array, two-state fit, raised by 9.35 °C to match UV melts; conditions: sodium 0.088 M
Method in brief: as §1

| Sequence | folding enthalpy [1] | Tm [2] |
| --- | --- | --- |
| GCGTTCGAACGC ((((....)))) | -36 kcal/mol | 56.9 °C |
| GCGTTGAAACGC ((((....)))) | -20.8 kcal/mol | 53.5 °C |
| GCGTTGACACGC ((((....)))) | -21.2 kcal/mol | 50.1 °C |
| GCGTTGACGAAAGTCCGC (((..(((....)))))) | -24.1 kcal/mol | 51.4 °C |
| GCGTTGCCGAAAGGCCGC (((..(((....)))))) | -16.6 kcal/mol | 55.6 °C |
| GCGTTGCGAAAGCACGGC ((..(((....)))..)) | -13.6 kcal/mol | 58.9 °C |
| GCGTTGCGAAAGCACTGC ((..(((....)))..)) | -18.2 kcal/mol | 46.1 °C |
| GCGTTGCGAAAGCATCGC (((.(((....))).))) | -55.8 kcal/mol | 61.3 °C |
| GCGTTGCGAAAGCCACGC ((((.((....)).)))) | -36.6 kcal/mol | 66.6 °C |
| GCGTTGCGAAAGCCTCGC (((..((....))..))) | -18.5 kcal/mol | 58.1 °C |
| GCGTTGGCGAAAGCCCGC (((..(((....)))))) | -18.8 kcal/mol | 57.3 °C |
| GCGTTGGGAAACCAATGC ((.((((....)))).)) | -43.2 kcal/mol | 54.3 °C |
| GCGTTGTACGC ((((...)))) | -19 kcal/mol | 65.8 °C |
| GCGTTGTGACGC ((((....)))) | -31.6 kcal/mol | 59 °C |
| GCGTTTAAACGC ((((....)))) | -29.4 kcal/mol | 54.7 °C |
| GCGTTTCCGAAAGGACGC (((..(((....)))))) | -24.5 kcal/mol | 49.7 °C |
| GCGTTTCGAAAGAACCGC (((.(((....))).))) | -39.8 kcal/mol | 52.4 °C |
| GCGTTTCGACGC ((((....)))) | -28.6 kcal/mol | 55.9 °C |
| GCGTTTGTACGC ((((....)))) | -25.4 kcal/mol | 54.9 °C |
| GCGTTTTCGAAAGAACGC (((..(((....)))))) | -32 kcal/mol | 49.6 °C |
| GCTAAACGAAAGTTAAGC (((.(((....))).))) | -29.1 kcal/mol | 44.3 °C |
| GCTAAATCGAAAGATAGC (((..(((....)))))) | -18.4 kcal/mol | 33.9 °C |
| GCTAACCGAAAGGTAAGC (((.(((....))).))) | -30.8 kcal/mol | 52.1 °C |

| Sequence | folding enthalpy [1] | Tm [2] |
| --- | --- | --- |
| GCTAACGAAAGTTCAAGC ((((((....)))..))) | -12.5 kcal/mol | 30.9 °C |
| GCTAACGAAAGTTCAGC ((((((....))).))) | -21.8 kcal/mol | 39 °C |
| GCTAACGAAAGTTGAGC ((((((....))).))) | -26.1 kcal/mol | 41.5 °C |
| GCTAACGAAAGTTTCAGC ((((((....)))..))) | -14.2 kcal/mol | 29.7 °C |
| GCTAACGGAAACGTTAAC (.(((((....))))).) | -16.1 kcal/mol | 34.8 °C |
| GCTAACGGAAACGTTGGC ((.((((....)))).)) | -36.1 kcal/mol | 52.6 °C |
| GCTAAGAAATTAGC (((((....))))) | -16.8 kcal/mol | 39.5 °C |
| GCTAAGCGAAAGCATCGC ((.(.((....)).).)) | -11.1 kcal/mol | 30.7 °C |
| GCTAAGCGAAAGCCGAGC (((..((....))..))) | -19.1 kcal/mol | 42.2 °C |
| GCTAAGCGAAAGCGTTGC ((.(.((....)).).)) | -20 kcal/mol | 53.4 °C |
| GCTAAGCGAAAGCTTCGC ((.((((....)))).)) | -20.9 kcal/mol | 53.8 °C |
| GCTAATCGAAAGATAGC (((.(((....)))))) | -26.4 kcal/mol | 44.6 °C |
| GCTAATCGAAAGATCAGC (((.(((....))).))) | -29.4 kcal/mol | 41.2 °C |
| GCTAATGGAAACACTAGC ((((.((....)).)))) | -23.9 kcal/mol | 31.2 °C |
| GCTAATGGAAACATTGGC ((.((((....)))).)) | -41.2 kcal/mol | 45.6 °C |
| GCTACCGAAAGGTAGAGC ((((((....)))..))) | -19.1 kcal/mol | 53.7 °C |
| GCTACCGAAAGGTCCAGC ((((((....)))..))) | -11.4 kcal/mol | 29 °C |
| GCTACCGAAAGGTTAGC ((((((....))).))) | -28 kcal/mol | 52.7 °C |
| GCTACCGGAAACAGTAGC (((((.(....).))))) | -34.3 kcal/mol | 40.6 °C |
| GCTACGACGAAAGTCAGC (((..(((....)))))) | -17 kcal/mol | 37 °C |
| GCTACGCGAAAGCCAAGC (((..((....))..))) | -13.3 kcal/mol | 34.9 °C |
| GCTACGCGAAAGCCTCGC ((.(.((....)).).)) | -7.35 kcal/mol | 18.1 °C |
| GCTACGCGAAAGCTCAGC (((..((....))..))) | -13.1 kcal/mol | 37 °C |

| Sequence | folding enthalpy [1] | Tm [2] |
| --- | --- | --- |
| GCTACGGCGAAAGCCAGC (((..(((....)))))) | -13.3 kcal/mol | 42.9 °C |
| GCTACTCCGAAAGGAAGC (((..(((....)))))) | -17.9 kcal/mol | 30.1 °C |
| GCTACTCGAAAGAGAAGC (((.(((....))).))) | -28.6 kcal/mol | 50.4 °C |
| GCTACTCGAAAGAGCAGC (((.(((....))).))) | -37.7 kcal/mol | 49.6 °C |
| GCTACTGAAAAGTAGC ((((((....)))))) | -35.1 kcal/mol | 56.7 °C |
| GCTACTGGAAACAGCAGC (((.(((....))).))) | -28.7 kcal/mol | 44.7 °C |
| GCTAGAGGAAACTTTAGC ((((.((....)).)))) | -20.8 kcal/mol | 35 °C |
| GCTAGCGAAAGCTAAAGC ((((((....)))..))) | -19.1 kcal/mol | 46 °C |
| GCTAGCGAAAGCTACAGC ((((((....)))..))) | -15.5 kcal/mol | 39.6 °C |
| GCTAGCGAAAGCTTGAGC ((((((....)))..))) | -13.5 kcal/mol | 41.2 °C |
| GCTAGGCGAAAGCACAGC (((..((....))..))) | -19.4 kcal/mol | 46.3 °C |
| GCTAGGCGAAAGCAGAGC (((..((....))..))) | -23.5 kcal/mol | 53.3 °C |
| GCTAGGCGAAAGCATAGC ((((.((....)).)))) | -32.7 kcal/mol | 64.6 °C |
| GCTAGGCGAAAGCATCGC ((.(.((....)).).)) | -15.9 kcal/mol | 38 °C |
| GCTAGGCGAAAGCATGGC ((.(.((....)).).)) | -20.7 kcal/mol | 50.1 °C |
| GCTAGGCGAAAGCCCTGC ((..(((....)))..)) | -12.3 kcal/mol | 39.8 °C |
| GCTAGGCGAAAGCCTTGC ((.((((....)))).)) | -21.1 kcal/mol | 61.8 °C |
| GCTAGGCGAAAGCGTGGC ((.(.((....)).).)) | -19.5 kcal/mol | 49.8 °C |
| GCTAGGCGAAAGCTTAGC ((((.((....)).)))) | -31.1 kcal/mol | 61 °C |
| GCTAGGGAAACCTAGC ((((((....)))))) | -36.9 kcal/mol | 58.4 °C |
| GCTAGTCGAAAGACAGC (((.(((....)))))) | -24.8 kcal/mol | 52.1 °C |
| GCTAGTGGAAACACCAGC (((.(((....))).))) | -23.6 kcal/mol | 39.2 °C |
| GCTATAACGAAAGTTAGC (((..(((....)))))) | -19.8 kcal/mol | 37.5 °C |

| Sequence | folding enthalpy [1] | Tm [2] |
| --- | --- | --- |
| GCTATACGAAAGTACAGC (((.(((....))).))) | -30.2 kcal/mol | 41.8 °C |
| GCTATACGAAAGTAGAGC (((.(((....))).))) | -38.3 kcal/mol | 53.4 °C |
| GCTATAGAAATATAGC ((((((....)))))) | -32.9 kcal/mol | 42.8 °C |
| GCTATAGGAAACTATAGC (((((((....))))))) | -39.5 kcal/mol | 53.2 °C |
| GCTATAGGAAACTGTAGC ((((.((....)).)))) | -32.8 kcal/mol | 43.5 °C |
| GCTATATCGAAAGATAGC (((..(((....)))))) | -25.2 kcal/mol | 36.2 °C |
| GCTATCGAAAGATAAGC ((((((....))).))) | -26.7 kcal/mol | 45 °C |
| GCTATCGAAAGATCCAGC ((((((....)))..))) | -13.3 kcal/mol | 26.1 °C |
| GCTATCGAAAGATTGAGC ((((((....)))..))) | -20.5 kcal/mol | 32.9 °C |
| GCTATCGCGAAAGCGAGC (((..(((....)))))) | -10.3 kcal/mol | 39.2 °C |
| GCTATCGGAAACGATAAC (.(((((....))))).) | -17.4 kcal/mol | 34.5 °C |
| GCTATCGGAAACGATAGC (((((((....))))))) | -52.4 kcal/mol | 64.3 °C |
| GCTATGCGAAAGCAAGGC ((..(((....)))..)) | -18.4 kcal/mol | 42.5 °C |
| GCTATGCGAAAGCACCGC ((..(((....)))..)) | -8.22 kcal/mol | 31.9 °C |
| GCTATGCGAAAGCCAAGC (((..((....))..))) | -16.7 kcal/mol | 36.5 °C |
| GCTATGCGAAAGCCTCGC ((.(.((....)).).)) | -11.5 kcal/mol | 32.2 °C |
| GCTATGCGAAAGCGTAGC ((((.((....)).)))) | -34.5 kcal/mol | 65.7 °C |
| GCTATGGGAAACCATGGC ((.((((....)))).)) | -41 kcal/mol | 50.9 °C |
| GCTATGGGAAACTATAGC (((((.(....).))))) | -33.3 kcal/mol | 43.7 °C |
| GCTATTGGAAACAACAGC (((.(((....))).))) | -16.9 kcal/mol | 33.7 °C |
| GCTATTGGAAACAATGGC ((.((((....)))).)) | -36.1 kcal/mol | 45.7 °C |
| GCTATTTCGAAAGAAAGC (((..(((....)))))) | -12.5 kcal/mol | 28.3 °C |
| GCTCAGCCGAAAGGCAGC (((..(((....)))))) | -13.1 kcal/mol | 41.1 °C |
